# Legend:
# Escherichia coli [1] = experiment: Antibacterial activity against ampicillin/ciprofloxacin/gentamicin/tetracycline-resistant Escherichia coli 555 assessed as growth inhibition after 18 to 24 hrs by broth microdilution method; type: functional
# Escherichia coli [2] = experiment: Bactericidal activity against chloroamphenicol/ampicillin/kanamycin/trimethoprim/ciprofloxacin/nalidixic acid-resistant Escherichia coli 85 by agar plating method; type: functional
# Escherichia coli [3] = experiment: Bactericidal activity against ampicillin/tetracycline/gentamicin-resistant Escherichia coli 451 by agar plating method; type: functional
# Escherichia coli [4] = experiment: Bactericidal activity against chloramphenicol/ampicillin/trimethoprim/ciprofloxacin/nalidixic acid-resistant Escherichia coli 59 by agar plating method; type: functional
# Escherichia coli [5] = experiment: Bactericidal activity against ampicillin/kanamycin/trimethoprim/tetracyclin/ciprofloxacin/nalidixic acid-resistant Escherichia coli 81 by agar plating method; type: functional
# Escherichia coli [6] = experiment: Bactericidal activity against chloramphenicol/ampicillin/kanamycin/trimethoprim/ciprofloxacin/nalidixic acid-resistant Escherichia coli 132 by agar plating method; type: functional
# Escherichia coli [7] = experiment: Bactericidal activity against chloramphenicol/ampicillin/kanamycin/trimethoprim/ciprofloxacin/nalidixic acid-resistant Escherichia coli 151 by agar plating method; type: functional
# Escherichia coli [8] = experiment: Bactericidal activity against ampicillin/chloramphenicol/ciprofloxacin/gentamicin/tetracycline-resistant Escherichia coli 401 by agar plating method; type: functional
# Escherichia coli [9] = experiment: Bactericidal activity against ampicillin/ciprofloxacin/gentamicin/tetracycline-resistant Escherichia coli 555 by agar plating method; type: functional
# [10] = Inhibition of Escherichia coli DNA topoisomerase-1A using supercoiled pHOT1 plasmid DNA as substrate assessed as inhibition of DNA relaxation after 30 mins by agarose gel electrophoresis
# Summary of the method: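 Supercoiled plasmid DNA incubated with E. coli Topo IA in the presence of compound at […]. Relaxation products were resolved by electrophoresis on 1% agarose gel.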
# Escherichia coli [11] = experiment: Antibacterial activity against Escherichia coli DH5[alpha] assessed as growth inhibition after 18 to 24 hrs by broth microdilution method; type: functional
# Escherichia coli [12] = experiment: Antibacterial activity against Escherichia coli ATCC 25922 assessed as growth inhibition after 18 to 24 hrs by broth microdilution method; type: functional
# Escherichia coli [13] = experiment: Bactericidal activity against Escherichia coli DH5[alpha] by agar plating method; type: functional
# Escherichia coli [14] = experiment: Bactericidal activity against Escherichia coli ATCC 25922 by agar plating method; type: functional
# Escherichia coli [15] = experiment: Antibacterial activity against ciprofloxacin-resistant Escherichia coli 72 assessed as growth inhibition after 18 to 24 hrs by broth microdilution method; type: functional
# Escherichia coli [16] = experiment: Antibacterial activity against ampicillin/trimethoprim/nalidixic acid-resistant Escherichia coli 118 assessed as growth inhibition after 18 to 24 hrs by broth microdilution method; type: functional
# Escherichia coli [17] = experiment: Antibacterial activity against chloroamphenicol/ampicillin/kanamycin/trimethoprim/ciprofloxacin/nalidixic acid-resistant Escherichia coli 85 assessed as growth inhibition after 18 to 24 hrs by broth microdilution method; type: functional
# Escherichia coli [18] = experiment: Antibacterial activity against ampicillin/tetracycline/gentamicin-resistant Escherichia coli 451 assessed as growth inhibition after 18 to 24 hrs by broth microdilution method; type: functional
# Escherichia coli [19] = experiment: Antibacterial activity against chloramphenicol/ampicillin/trimethoprim/ciprofloxacin/nalidixic acid-resistant Escherichia coli 59 assessed as growth inhibition after 18 to 24 hrs by broth microdilution method; type: functional
# Escherichia coli [20] = experiment: Antibacterial activity against chloramphenicol/ampicillin/kanamycin/trimethoprim/ciprofloxacin/nalidixic acid-resistant Escherichia coli 132 assessed as growth inhibition after 18 to 24 hrs by broth microdilution method; type: functional
# Escherichia coli [21] = experiment: Antibacterial activity against ampicillin/chloramphenicol/ciprofloxacin/gentamicin/tetracycline-resistant Escherichia coli 401 assessed as growth inhibition after 18 to 24 hrs by broth microdilution method; type: functional
# Escherichia coli [22] = experiment: Bactericidal activity against multidrug-resistant Escherichia coli IS 54 isolated from water source by agar plating method; details: IS 54, Water
# Escherichia coli [23] = experiment: Bactericidal activity against ampicillin/tetracycline-resistant Escherichia coli IP18 isolated from water source by agar plating method
# Escherichia coli [24] = experiment: Bactericidal activity against tetracycline/trimethoprim-resistant Escherichia coli IST isolated from water source by agar plating method
# Escherichia coli [25] = experiment: Bactericidal activity against ampicillin/tetracycline/piperacillin-resistant Escherichia coli WB31 isolated from water source by agar plating method
# Escherichia coli [26] = experiment: Bactericidal activity against ampicillin/trimethoprim/piperacillin-resistant Escherichia coli MKNJ isolated from water source by agar plating method
# Escherichia coli [27] = experiment: Antibacterial activity against multidrug-resistant Escherichia coli IP9 isolated from water source assessed as growth inhibition after 18 to 24 hrs by broth microdilution method
# Escherichia coli [28] = experiment: Antibacterial activity against multidrug-resistant Escherichia coli IS 54 isolated from water source assessed as growth inhibition after 18 to 24 hrs by broth microdilution method; details: IS 54, Water
# Escherichia coli [29] = experiment: Bactericidal activity against ampicillin/trimethoprim/cefazolinl/piperacillin/cefuroxime/cefoxitine/cefepime/cefotaxime-resistant Escherichia coli KP21 isolated from water source by agar plating method
# Escherichia coli [30] = experiment: Bactericidal activity against cefazolinl/ampicillin/piperacillin/cefuroxime/cefepime/cefotaxime/tetracycline/ciprofloxacin-resistant Escherichia coli NG3 isolated from water source by agar plating method
# Escherichia coli [31] = experiment: Antibacterial activity against ampicillin/trimethoprim/piperacillin-resistant Escherichia coli MKNJ isolated from water source assessed as growth inhibition after 18 to 24 hrs by broth microdilution method
# Escherichia coli [32] = experiment: Antibacterial activity against ampicillin/chloramphenicol/tetracycline/trimethoprim/ciprofloxacin-resistant Escherichia coli KK45 isolated from water source assessed as growth inhibition after 18 to 24 hrs by broth microdilution method
# Escherichia coli [33] = experiment: Antibacterial activity against ampicillin/trimethoprim/cefazolinl/piperacillin/cefuroxime/cefoxitine/cefepime/cefotaxime-resistant Escherichia coli KP21 isolated from water source assessed as growth inhibition after 18 to 24 hrs by broth microdilution method
# Escherichia coli [34] = experiment: Antibacterial activity against cefazolinl/ampicillin/piperacillin/cefuroxime/cefepime/cefotaxime/tetracycline/ciprofloxacin-resistant Escherichia coli NG3 isolated from water source assessed as growth inhibition after 18 to 24 hrs by broth microdilution method
# Escherichia coli [35] = experiment: Antibacterial activity against cefazolinl/ampicillin/piperacillin/cefuroxime/cefepime/cefotaxime/tetracycline/trimethoprim-resistant Escherichia coli KK16 isolated from water source assessed as growth inhibition after 18 to 24 hrs by broth microdilution method
structure (smiles),measurement,setting,value
CCOc1ccc(-c2nc3ccc(-c4nc5ccc(N6CCN(CCN(C)C)CC6)cc5[nH]4)cc3[nH]2)cc1,MIC50,Escherichia coli [1],32 µg/mL
same,MIC90,Escherichia coli [1],60.4 µg/mL
same,MBC,Escherichia coli [2],32 µg/mL
same,MBC,Escherichia coli [3],64 µg/mL
same,MBC,Escherichia coli [4],32 µg/mL
same,MBC,Escherichia coli [5],64 µg/mL
same,MBC,Escherichia coli [6],128 µg/mL
same,MBC,Escherichia coli [7],64 µg/mL
same,MBC,Escherichia coli [8],32 µg/mL
same,MBC,Escherichia coli [9],64 µg/mL
same,IC50,[10],9.4 µM
same,MIC50,Escherichia coli [11],1 µg/mL
same,MIC90,Escherichia coli [11],14.5 µg/mL
same,MIC50,Escherichia coli [12],8 µg/mL
same,MIC90,Escherichia coli [12],26.6 µg/mL
same,MBC,Escherichia coli [13],2 µg/mL
same,MBC,Escherichia coli [14],16 µg/mL
same,MIC50,Escherichia coli [15],32 µg/mL
same,MIC90,Escherichia coli [15],57.2 µg/mL
same,MIC50,Escherichia coli [16],8 µg/mL
same,MIC90,Escherichia coli [16],15.2 µg/mL
same,MIC50,Escherichia coli [17],16 µg/mL
same,MIC90,Escherichia coli [17],28.6 µg/mL
same,MIC50,Escherichia coli [18],32 µg/mL
same,MIC90,Escherichia coli [18],55.3 µg/mL
same,MIC50,Escherichia coli [19],16 µg/mL
same,MIC90,Escherichia coli [19],28.8 µg/mL
same,MIC50,Escherichia coli [20],64 µg/mL
same,MIC90,Escherichia coli [20],123 µg/mL
same,MIC50,Escherichia coli [21],16 µg/mL
same,MIC90,Escherichia coli [21],30.4 µg/mL
same,MBC,Escherichia coli [22],64 µg/mL
same,MBC,Escherichia coli [23],32 µg/mL
same,MBC,Escherichia coli [24],64 µg/mL
same,MBC,Escherichia coli [25],32 µg/mL
same,MBC,Escherichia coli [26],32 µg/mL
same,MIC50,Escherichia coli [27],64 µg/mL
same,MIC90,Escherichia coli [27],118 µg/mL
same,MIC50,Escherichia coli [28],32 µg/mL
same,MIC90,Escherichia coli [28],60.6 µg/mL
same,MBC,Escherichia coli [29],64 µg/mL
same,MBC,Escherichia coli [30],16 µg/mL
same,MIC50,Escherichia coli [31],16 µg/mL
same,MIC90,Escherichia coli [31],30.6 µg/mL
same,MIC50,Escherichia coli [32],16 µg/mL
same,MIC90,Escherichia coli [32],29.4 µg/mL
same,MIC50,Escherichia coli [33],32 µg/mL
same,MIC90,Escherichia coli [33],61.4 µg/mL
same,MIC50,Escherichia coli [34],8 µg/mL
same,MIC90,Escherichia coli [34],15 µg/mL
same,MIC50,Escherichia coli [35],16 µg/mL
same,MIC90,Escherichia coli [35],27.6 µg/mL
CCOc1ccc(-c2nc3ccc(-c4nc5ccc(N6CCN(CC)CC6)cc5[nH]4)cc3[nH]2)cc1,MIC50,Escherichia coli [1],8 µg/mL
same,MIC90,Escherichia coli [1],13.9 µg/mL
same,MBC,Escherichia coli [2],8 µg/mL
same,MBC,Escherichia coli [3],4 µg/mL
same,MBC,Escherichia coli [4],8 µg/mL
same,MBC,Escherichia coli [5],8 µg/mL
same,MBC,Escherichia coli [6],8 µg/mL
same,MBC,Escherichia coli [7],8 µg/mL
same,MBC,Escherichia coli [8],4 µg/mL
same,MBC,Escherichia coli [9],16 µg/mL
same,IC50,[10],5.8 µM
same,MIC50,Escherichia coli [11],0.5 µg/mL
same,MIC90,Escherichia coli [11],0.7 µg/mL
same,MIC50,Escherichia coli [12],1.78 µg/mL
same,MIC90,Escherichia coli [12],3.1 µg/mL
same,MBC,Escherichia coli [13],1 µg/mL
same,MBC,Escherichia coli [14],4 µg/mL
same,MIC50,Escherichia coli [15],4 µg/mL
same,MIC90,Escherichia coli [15],7.2 µg/mL
same,MIC50,Escherichia coli [16],1 µg/mL
same,MIC90,Escherichia coli [16],1.4 µg/mL
same,MIC50,Escherichia coli [17],4 µg/mL
same,MIC90,Escherichia coli [17],6.9 µg/mL
same,MIC50,Escherichia coli [18],2 µg/mL
same,MIC90,Escherichia coli [18],3.6 µg/mL
same,MIC50,Escherichia coli [19],4 µg/mL
same,MIC90,Escherichia coli [19],7.4 µg/mL
same,MIC50,Escherichia coli [20],4 µg/mL
same,MIC90,Escherichia coli [20],7.2 µg/mL
same,MIC50,Escherichia coli [21],2 µg/mL
same,MIC90,Escherichia coli [21],3.7 µg/mL
same,MBC,Escherichia coli [22],8 µg/mL
same,MBC,Escherichia coli [23],8 µg/mL
same,MBC,Escherichia coli [24],8 µg/mL
same,MBC,Escherichia coli [25],8 µg/mL
same,MBC,Escherichia coli [26],8 µg/mL
same,MIC50,Escherichia coli [27],4 µg/mL
same,MIC90,Escherichia coli [27],7.2 µg/mL
same,MIC50,Escherichia coli [28],4 µg/mL
same,MIC90,Escherichia coli [28],7.1 µg/mL
same,MBC,Escherichia coli [29],8 µg/mL
same,MBC,Escherichia coli [30],8 µg/mL
same,MIC50,Escherichia coli [31],4 µg/mL
same,MIC90,Escherichia coli [31],7.6 µg/mL
same,MIC50,Escherichia coli [32],4 µg/mL
same,MIC90,Escherichia coli [32],7.5 µg/mL
same,MIC50,Escherichia coli [33],4 µg/mL
same,MIC90,Escherichia coli [33],6.8 µg/mL
same,MIC50,Escherichia coli [34],4 µg/mL
same,MIC90,Escherichia coli [34],7.7 µg/mL
same,MIC50,Escherichia coli [35],1 µg/mL
same,MIC90,Escherichia coli [35],1.8 µg/mL

# Reference: ChEMBL document CHEMBL3286094, “Synthesis and biological evaluation of novel bisbenzimidazoles as Escherichia coli topoisomerase IA inhibitors and potential antibacterial agents” (J Med Chem, 2014)
